This note sets out measurements from ChEMBL document CHEMBL4400513, “Aurone derivatives as promising antibacterial agents against resistant Gram-positive pathogens” (Eur J Med Chem, 2019).

The nature of the series: Therapeutic index, ratio of IC50 for human IMR90 cells to MIC for Clostridium perfringens. To be noted: read-out: TI. Format: toxicity. In short, it runs like this:
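IC50 measured on confluent normal human BEAS-2B or IMR-90 cells (DMEM, 10% FCS) after 48 h exposure with DMSO 0.2% as control. Resazurin read after 4 h (ex 530/em 590 nm), normalised to DMSO-treated cells. Index obtained by comparing this IC50 with the bacterial MIC.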

Turning to `O=C1/C(=C/c2ccccc2)Oc2cc(O)cc(O)c21`, the selectivity ratio was found to be 32.
